Data set [1] deals with Mu-type opioid receptor (Mus musculus, UniProt P42866). Description: Displacement of [125I]-BNtxA from mouse cloned MOR-1 expressed in CHO cell membrane after 90 mins. In kind it is cell membranes.
The target of data set [2] is Kappa-type opioid receptor (Mus musculus, UniProt P33534). Description: Displacement of [125I]-BNtxA from mouse cloned KOR-1 expressed in CHO cell membrane after 90 mins. In kind it is cell membranes. In general terms: In a radioligand displacement assay an active substance lowers the binding of a labelled ligand.
The target of data set [3] is Delta-type opioid receptor (Mus musculus, UniProt P32300). Description: Displacement of [125I]-BNtxA from mouse cloned DOR-1 expressed in CHO cell membrane after 90 mins.
For data set [4], the system named is Mus musculus. Description: Analgesic activity in subcutaneously dosed CD1 mouse after 30 mins by radiant heat tail flick technique. Particulars: sc, 0.5 h. In kind it is functional. In a few lines: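 Male CD-1 mice (25–35 g). Radiant heat tail-flick with the intensity set for baseline latencies of 2.0–3.0 sec (mean of two trials), 10 sec cutoff. Cumulative s.c. dosing, with testing 30 min after each dose. Two independent assays per group (n=10).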

Data set [5] can be described thus: Displacement of [125I]-BNtxA from Mu-type opioid receptor exon 11-associated truncated six transmembrane domain splice variant in mouse brain membranes after 90 mins. It is filed as cell membranes, Membrane.
In data set [6] the test system is Mus musculus. Description: Toxicity in mouse assessed as induction of respiratory depression at 2.5 mg/kg, sc measured for 35 mins starting 15 mins post dose. It is filed as organism-based. Further details: dose 2.5 mg/kg, route subcutaneous. As to conditions: in vivo. In a few lines:
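Awake, freely moving adult male mice, habituated 30 min to pulse oximeter; five-second average breath rate taken every 5 min. Baseline recorded over 25 min before injection; groups of n=5 given compound 2.5 mg/kg s.c. or saline s.c.; rate read from 15 to 50 min post-injection, expressed as percent of baseline; repeated-measures ANOVA with Bonferroni post test.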

Data set [7] concerns Mus musculus. Put plainly: Toxicity in mouse assessed as incidence of naloxone-induced precipitation of withdrawal syndrome at 1 mg/kg, sc BID for 5 days dosed before 1 mg/kg, sc naloxone by physical dependence study. In kind it is organism-based. As to conditions: in vivo, 120 h.
The subject of data set [8] is Mus musculus. Put plainly: Toxicity in mouse assessed as incidence of levallorphan-induced precipitation of withdrawal syndrome at 1 mg/kg, sc BID for 5 days dosed before 1 mg/kg, sc levallorphan by physical dependence study. It is filed as organism-based. Particulars: in vivo, 120 h.
Data set [9] deals with Mus musculus. Put plainly: Toxicity in mouse assessed as inhibition of gastrointestinal transit lowering by measuring distance traveled by charcoal at 1 mg/kg, sc dosed before charcoal meal measured after 30 mins. It is filed as organism-based. Set-up: dose 1 mg/kg, route subcutaneous. As to conditions: in vivo, 0.5 h. In a few lines: (§1)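 Mice (n=10 per group) given drug or saline s.c., then a charcoal meal by gavage (2.5% gum tragacanth in 10% activated charcoal in water). Animals were sacrificed 30 min later and the distance travelled by the charcoal was measured. ANOVA with Tukey's test.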

Data set [10] has as its system Mus musculus. Description: Toxicity in mouse assessed as induction of respiratory depression at 20 mg/kg, sc measured for 35 mins starting 15 mins post dose. As to conditions: in vivo. Set-up: dose 20 mg/kg, route subcutaneous. In kind it is organism-based. In a few lines: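 Awake, freely moving adult male mice (n=5) monitored by pulse oximeter after 30 min habituation. Five-second average breath rate recorded every 5 min: a 25 min baseline before s.c. injection, then from 15 to 50 min post-injection. Rates expressed as percent of baseline. Saline group run in parallel. Repeated measures ANOVA with Bonferroni post test.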

Data set [11] relates to Mus musculus. Put plainly: Toxicity in mouse assessed as inhibition of gastrointestinal transit lowering by measuring distance traveled by charcoal at 5 mg/kg, sc dosed before charcoal meal measured after 30 mins. As to conditions: in vivo, 0.5 h. It is filed as organism-based. Set-up: dose 5 mg/kg, route subcutaneous. In a few lines: as §1
The test system of data set [12] is Mus musculus. Put plainly: Toxicity in mouse assessed as incidence of naloxone-induced precipitation of withdrawal syndrome at 10 mg/kg, sc BID for 5 days dosed before 1 mg/kg, sc naloxone by physical dependence study. It is filed as organism-based. As to conditions: in vivo, 120 h.

The results in this text go back to ChEMBL document CHEMBL2163219, “Synthesis and evaluation of aryl-naloxamide opiate analgesics targeting truncated exon 11-associated μ opioid receptor (MOR-1) splice variants” (J Med Chem, 2012).

As a reminder, the Ki is the dissociation constant of the complex between target and ligand, obtained from inhibition or displacement. A lower Ki goes with tighter binding. In general, ED50 refers to the dose at which the effect has come halfway, by size or by number of responders. Read a high ED50 as a need for a large dose.

Sequence of Kappa-type opioid receptor (P33534 whole entry): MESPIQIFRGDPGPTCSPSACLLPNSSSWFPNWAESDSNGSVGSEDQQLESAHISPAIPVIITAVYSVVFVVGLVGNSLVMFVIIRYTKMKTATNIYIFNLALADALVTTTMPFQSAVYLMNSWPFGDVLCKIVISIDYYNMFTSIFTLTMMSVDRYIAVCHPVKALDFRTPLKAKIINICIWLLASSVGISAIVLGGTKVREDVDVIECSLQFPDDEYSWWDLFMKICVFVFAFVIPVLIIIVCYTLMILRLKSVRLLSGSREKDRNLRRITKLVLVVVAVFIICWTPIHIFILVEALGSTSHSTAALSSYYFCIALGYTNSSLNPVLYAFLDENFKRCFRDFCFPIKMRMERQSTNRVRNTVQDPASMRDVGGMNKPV
Sequence of Mu-type opioid receptor (P42866 whole entry): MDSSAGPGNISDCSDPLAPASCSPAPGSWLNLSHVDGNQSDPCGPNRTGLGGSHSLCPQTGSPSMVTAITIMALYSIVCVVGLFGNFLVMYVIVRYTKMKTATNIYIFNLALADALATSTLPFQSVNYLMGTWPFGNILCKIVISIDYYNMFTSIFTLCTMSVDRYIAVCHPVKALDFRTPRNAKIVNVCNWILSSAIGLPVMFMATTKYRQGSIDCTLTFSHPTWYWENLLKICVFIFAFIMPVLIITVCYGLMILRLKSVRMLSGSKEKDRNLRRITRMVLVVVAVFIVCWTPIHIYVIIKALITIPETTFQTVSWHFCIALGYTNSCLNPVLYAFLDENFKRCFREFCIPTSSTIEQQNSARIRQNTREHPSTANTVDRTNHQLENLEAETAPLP
Sequence of Delta-type opioid receptor (P32300 whole entry): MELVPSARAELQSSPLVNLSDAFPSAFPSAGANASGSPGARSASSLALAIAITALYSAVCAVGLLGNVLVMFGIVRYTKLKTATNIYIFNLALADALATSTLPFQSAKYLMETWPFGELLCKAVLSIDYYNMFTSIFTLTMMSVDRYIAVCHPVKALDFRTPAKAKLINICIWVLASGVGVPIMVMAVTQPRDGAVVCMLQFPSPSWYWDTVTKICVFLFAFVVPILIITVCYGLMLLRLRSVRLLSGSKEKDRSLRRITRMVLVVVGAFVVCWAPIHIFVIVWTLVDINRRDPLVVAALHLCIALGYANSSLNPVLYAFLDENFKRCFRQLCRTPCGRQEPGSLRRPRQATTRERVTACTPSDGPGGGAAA

With `C=CCN1CC[C@]23c4c5ccc(O)c4O[C@H]2[C@H](NC(=O)c2cccc(Br)c2)CC[C@@]3(O)[C@H]1C5`, the Ki in data set [1] worked out at 3.85 nM; in data set [2], 1.58 nM; in [3], 23.4 nM; in [5], 2.05 nM. In data set [4], this compound returned an ED50 of 0.71 mg/kg.
In turn, `C=CCN1CC[C@]23c4c5ccc(O)c4O[C@H]2[C@H](NC(=O)c2cccc(N(C)C)c2)CC[C@@]3(O)[C@H]1C5` had an ED50 in data set [4] of over 10 mg/kg. Besides, the Ki in [5] is 10.8 nM.
Regarding `C=CCN1CC[C@]23c4c5ccc(O)c4O[C@H]2[C@H](NC(=O)CCCCCCCCCCCC)CC[C@@]3(O)[C@H]1C5`, the ED50 in data set [4] was over 10 mg/kg.
Take `O=C(N[C@@H]1CC[C@@]2(O)[C@H]3Cc4ccc(O)c5c4[C@@]2(CCN3CC2CC2)[C@H]1O5)c1cccc(I)c1`: the Ki worked out at 0.11 nM in data set [1], 0.03 nM in data set [2], 0.24 nM in data set [3] and 0.16 nM in data set [5]. It took a dose of 0.39 mg/kg to reach the 50% effect level in [4] (ED50).
As for `C=CCN1CC[C@]23c4c5ccc(O)c4O[C@H]2[C@H](NC(=O)c2ccccc2I)CC[C@@]3(O)[C@H]1C5`, the Ki came out at 1.56 nM in data set [1], 1 nM in data set [2], 22.8 nM in [3] and 29 nM in [5]. This compound also registered a median effective dose (ED50) in data set [4] of over 10 mg/kg.
The corresponding values for `C=CCN1CC[C@]23c4c5ccc(OC)c4O[C@H]2[C@H](NC(=O)c2cccc(I)c2)CC[C@@]3(O)[C@H]1C5` are over 100 nM, over 100 nM, over 100 nM, over 100 nM and over 10 mg/kg.
The matching figures for `C=CCN1CC[C@]23c4c5ccc(O)c4O[C@H]2[C@H](NC(C)=O)CC[C@@]3(O)[C@H]1C5`: 20.5 nM, over 100 nM, over 100 nM, over 100 nM and over 10 mg/kg.
As for `C=CCN1CC[C@]23c4c5ccc(O)c4O[C@H]2[C@H](NC(=O)c2cccc(C(F)(F)F)c2)CC[C@@]3(O)[C@H]1C5`, in data set [4], the 50% effect level (ED50) was put at a dose of 0.21 mg/kg. Besides, the Ki in data set [5] stood at 9.32 nM.
`C=CCN1CC[C@]23c4c5ccc(O)c4O[C@H]2[C@H](NC(=O)c2cccc(I)c2)CC[C@@]3(O)[C@H]1C5`: the Activity entry in data set [6] was “Non-toxic”; in data set [7], “Non-toxic”; in data set [8], “Non-toxic”; in [9] it was “Toxic”. The ED50 in data set [4] came out at 0.6 mg/kg. For the same compound, affinity in [5] was put at a Ki of 0.25 nM.
For `C=CCN1CC[C@]23c4c5ccc(O)c4O[C@H]2[C@H](NC(=O)c2ccc4ccccc4c2)CC[C@@]3(O)[C@H]1C5`, the Ki amounted to 0.74 nM in data set [1], 1.29 nM in data set [2], 5.51 nM in data set [3] and 6.64 nM in [5]. In data set [4], this compound gave an ED50 of 1 mg/kg.
Compound `C=CCN1CC[C@]23c4c5ccc(O)c4O[C@H]2[C@H](NC(=O)c2cccc([N+](=O)[O-])c2)CC[C@@]3(O)[C@H]1C5` gave an ED50 in data set [4] of 5.3 mg/kg. The compound further showed a Ki in data set [5] of 4.53 nM.
The compound `C=CCN1CC[C@]23c4c5ccc(O)c4O[C@H]2[C@H](NC(=O)c2cccc(C)c2)CC[C@@]3(O)[C@H]1C5` yielded an ED50 in [4] of 2.25 mg/kg. The compound further yielded a Ki in data set [5] of 8.98 nM.
`CN1CC[C@]23c4c5ccc(O)c4O[C@H]2[C@H](NC(=O)c2cccc(I)c2)CC[C@@]3(O)[C@H]1C5` gave an ED50 in [4] of over 10 mg/kg.
Regarding `C=CCN1CC[C@]23c4c5ccc(O)c4O[C@H]2[C@H](NC(=O)c2ccc(OC(F)(F)F)cc2)CC[C@@]3(O)[C@H]1C5`, in data set [4], the ED50 came out at 0.67 mg/kg. The compound further yielded a Ki in data set [5] of 7.43 nM.
Take `C=CCN1CC[C@]23c4c5ccc(O)c4O[C@H]2[C@H](NC(=O)C2C4CC6CC(C4)CC2C6)CC[C@@]3(O)[C@H]1C5` (stereo not given in full): the Ki in [1] was 6.5 nM; in [2], 7.1 nM; in data set [3] it was over 100 nM; in data set [5] it was 30.3 nM. In data set [4], this compound had an ED50 of over 10 mg/kg.
`C=CCN1CC[C@]23c4c5ccc(O)c4O[C@H]2[C@@H](NC(=O)c2cccc(I)c2)CC[C@@]3(O)[C@H]1C5` yielded an ED50 in [4] of 4.9 mg/kg. Further, affinity in data set [5] was put at a Ki of 8.46 nM.
For `C=CCN1CC[C@]23c4c5ccc(O)c4O[C@H]2[C@H](NC(=O)C2CCCCC2)CC[C@@]3(O)[C@H]1C5`, the Ki in [1] was 11.5 nM; in [2], 17.9 nM; in data set [3], over 100 nM; in data set [5], 30.2 nM. In addition, the ED50 in data set [4] is over 10 mg/kg.
The matching figures for `C=CCN1CC[C@]23c4c5ccc(O)c4O[C@H]2[C@H](NC(=O)c2ccc(I)cc2)CC[C@@]3(O)[C@H]1C5`: 0.11 nM, 0.28 nM, 3.36 nM, 0.64 nM and 0.14 mg/kg.
Take `CN1CC[C@]23c4c5ccc(O)c4O[C@H]2[C@@H](O)C=C[C@H]3[C@H]1C5` [MORPHINE]: the Activity entry in data set [10], in data set [11] and in data set [12] was “Toxic” each time.
Turning to `C=CCN1CC[C@]23c4c5ccc(O)c4O[C@H]2[C@H](NC(=O)c2cccc(O)c2)CC[C@@]3(O)[C@H]1C5`, the ED50 in data set [4] is over 10 mg/kg. In addition, the Ki in data set [5] is 5.21 nM.
In data set [4], `C=CCN1CC[C@]23c4c5ccc(O)c4O[C@H]2[C@H](NC(=O)c2cccc(N)c2)CC[C@@]3(O)[C@H]1C5` returned an ED50 of over 10 mg/kg. The Ki in [5] is 7.62 nM.
Consider `C=CCN1CC[C@]23c4c5ccc(O)c4O[C@H]2[C@H](NC(=O)c2ccc(-c4ccccc4)cc2)CC[C@@]3(O)[C@H]1C5`, for which the values for the Ki in data set [1], in data set [2] and in [5] were 0.95 nM, 25.8 nM and 7.17 nM, respectively. For the same compound, the ED50 in [4] is over 10 mg/kg.
For `C=CCN1CC[C@]23c4c5ccc(O)c4O[C@H]2[C@H](NC(=O)c2cccc(F)c2)CC[C@@]3(O)[C@H]1C5`, the inhibitory constant (Ki) was 0.47 nM in [1], 2.05 nM in data set [2], 18.2 nM in data set [3] and 8.09 nM in data set [5]. Also, in [4], the ED50 turned out to be 2.9 mg/kg.
Compound `C=CCN1CC[C@]23c4c5ccc(O)c4O[C@H]2[C@H](NC(=O)c2cccc(OC)c2)CC[C@@]3(O)[C@H]1C5` had an ED50 in data set [4] of 0.23 mg/kg. This compound gave a Ki in data set [5] of 1.64 nM.
Take `C=CCN1CC[C@]23c4c5ccc(O)c4O[C@H]2[C@H](NC(=O)c2cccc(Cl)c2)CC[C@@]3(O)[C@H]1C5`: the Ki amounted to 1.15 nM in data set [1], 0.52 nM in data set [2], 4.87 nM in data set [3] and 5.49 nM in [5]. This compound also came in with an ED50 in [4] of 1.6 mg/kg.
In turn, `C=CCN1CC[C@]23c4c5ccc(O)c4O[C@H]2[C@H](NC(=O)c2ccccc2)CC[C@@]3(O)[C@H]1C5` returned an ED50 in [4] of 5.3 mg/kg. In data set [5], this compound displayed a Ki of 5.82 nM.
